# Measured values from different studies.
# Lines come from different studies, so protocols differ.
# Target: Proto-oncogene tyrosine-protein kinase ROS (ROS1, Homo sapiens, UniProt P08922)
SMILES,observed,action,technique,concentration,measurement,result
CC(=O)N1CCC(c2ccc(C(=O)NC3=NCCN3)cc2C(F)(F)F)CC1,cell-free assay,,competition with immobilised ligand,1 µM,remaining binding,99%
CCOc1cc(-c2nncn2C)ccc1Nc1ncc2cc(C)nc(NCC(C)(C)C)c2n1,enzyme activity,inhibitor,FRET,1 µM,inhibition,31%
CCN(CC)CCNC(=O)c1c(C)[nH]c(/C=C2\C(=O)Nc3ccc(F)cc32)c1C,enzyme activity,inhibitor,,10 µM,inhibition,35%
CCCOc1ccc(OC)c(F)c1C(=O)c1ccc(C(=O)N[C@@H]2CNC[C@H]2NC(=O)c2ccc3[nH]ncc3c2)cc1,enzyme activity,inhibitor,,10 µM,remaining activity,105%
Cc1cc(NC(=O)c2cccc3cc(-c4cccc5[nH]nc(N)c45)ccc23)ccc1F,enzyme activity,inhibitor,,0.1 µM,activity vs control,111%
CNC(=O)c1cc2c(Oc3ccc(NC(=O)C4(C(=O)Nc5ccc(F)cc5)CC4)cc3)ccnc2cc1OC,enzyme activity,inhibitor,radiometric,1 µM,inhibition,89%
Cc1c(NC(=O)c2cc(C(N)=O)nc3cc(F)ccc23)c(C(F)(F)F)nn1Cc1ccc(C#N)cc1,cell-free assay,,competition with immobilised ligand,1 µM,remaining binding,99%
Cc1ccc(Nc2nccc(N(C)c3ccc4c(C)n(C)nc4c3)n2)cc1S(N)(=O)=O,enzyme activity,inhibitor,,0.3 µM,inhibition,3%
O=C1Nc2ccc(Cl)cc2C1=Cc1cc(Cl)c(O)c(Cl)c1,cell-free assay,,,0.5 µM,remaining signal,89.7%
Cc1ccc(NC(=O)c2ccc(C)c(C(F)(F)F)c2)cc1C#Cc1nn(C2CCC(O)CC2)c2ncnc(N)c12 (stereo not drawn),cell-free assay,,,10 µM,remaining signal,82%
CNC(=O)Nc1ccc2c(c1)[C@@]1(CC2)OC(=O)N(CC(=O)N(Cc2ccc(F)cc2)[C@@H](C)C(F)(F)F)C1=O,cell-free assay,,competition with immobilised ligand,1 µM,remaining binding,87%
CC(C)(C)c1nc(-c2cccc(NS(=O)(=O)c3c(F)cccc3F)c2F)c(-c2ccnc(N)n2)s1,enzyme activity,inhibitor,radiometric,1 µM,remaining activity,96%
Cc1c[nH]c2nccc(Oc3c(F)cc(Nc4cc(Cl)nc(N)n4)cc3F)c12,cell-free assay,,competition with immobilised ligand,0.1 µM,remaining binding,96%
Cc1ccc(C(=O)Nc2ccc(CN3CCN(C)CC3)c(C(F)(F)F)c2)cc1C#Cc1cnc2cccnn12,enzyme activity,,,23.5 nM,remaining activity,78%
CCC(=O)N[C@H]1CC[C@@H](C(=O)N(C)c2ccc(-c3nc4ccccc4o3)cc2)C1,cell-free assay,,competition with immobilised ligand,1 µM,remaining binding,93%
CC(C)(O)[C@H]1CC[C@H](Nc2ccc3ncc(-c4cccc(C(F)(F)F)c4)n3n2)CC1,enzyme activity,inhibitor,,1 µM,remaining activity,25.1%
CC(=O)c1c(NS(C)(=O)=O)c2cc(-c3ccc(Cl)cc3)c(-c3ccc(Cl)cc3Cl)nc2n(C)c1=O,cell-free assay,,competition with immobilised ligand,1 µM,remaining binding,100%
N#CCCc1ccc2c(c1)-c1[nH]c3ccc([N+](=O)[O-])cc3c1CC(=O)N2,cell-free assay,,,0.5 µM,remaining signal,71%
